According to ChEMBL document CHEMBL1139401, “5-(4-Chlorophenyl)-5,6-dihydro-1,3-oxazepin-7(4H)-one derivatives as lipophilic cyclic analogues of baclofen: design, synthesis, and neuropharmacological evaluation” (2008):

How the values were obtained:
Type in all cases: functional
Conditions in all cases: route intraperitoneal
Mus musculus [1] = experiment: Neuropharmacological effect in albino mouse assessed as endurance time at 3 mg/kg, ip after 45 mins by rotarod test
In short: (§1)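 For the rotarod, the cylinder was 6 cm diameter, 30 cm high and turned at 12 rpm. Male albino mice were trained the day before to stay on for 300 s, and those not reaching this were excluded. Endurance time (max 300 s) was measured 30, 45, 60 and 90 min after ip drug in DMSO or vehicle. Five mice per group; mean ± SEM.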

Mus musculus [2] = experiment: Neuropharmacological effect in albino mouse assessed as endurance time at 3 mg/kg, ip after 60 mins by rotarod test; in short: as §1
Mus musculus [3] = experiment: Neuropharmacological effect in albino mouse assessed as endurance time at 3 mg/kg, ip after 90 mins by rotarod test; in short: as §1
Mus musculus [4] = experiment: Muscle relaxant activity in albino mouse at 3 mg/kg, ip after 30 mins by traction test; set-up: scale not given: the % may be the effect or the level left
In short: (§2)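 Traction test in male albino mice (20–25 g), five per group, given drug ip in DMSO. Success required touching the wire with at least one hind paw within 5 s; otherwise scored as failure. Mice were tested 30, 45, 60 and 90 min after dosing, immediately before the rotarod. Results are % successful, mean ± SEM.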

Mus musculus [5] = experiment: Muscle relaxant activity in albino mouse at 3 mg/kg, ip after 45 mins by traction test; set-up: scale not given: the % may be the effect or the level left; in short: as §2
Mus musculus [6] = experiment: Muscle relaxant activity in albino mouse at 3 mg/kg, ip after 60 mins by traction test; set-up: scale not given: the % may be the effect or the level left; in short: as §2
Mus musculus [7] = experiment: Muscle relaxant activity in albino mouse at 3 mg/kg, ip after 90 mins by traction test; set-up: scale not given: the % may be the effect or the level left; in short: as §2
Mus musculus [8] = experiment: Analgesic activity in albino mouse assessed as retention latency at 3 mg/kg, ip after 30 mins by hot plate test
In short: (§3)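 Male albino mice (20–25 g), five per group, given drug in DMSO ip; vehicle controls got DMSO alone. Mice were placed in a glass cylinder on a 54 °C metal plate. Latency to hind-paw lick or jump was recorded, with a 30 s cut-off. Testing was 30, 45, 60 and 90 min post-injection. Values are mean ± SEM.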

Mus musculus [9] = experiment: Analgesic activity in albino mouse assessed as retention latency at 3 mg/kg, ip after 45 mins by hot plate test; in short: as §3
Mus musculus [10] = experiment: Analgesic activity in albino mouse assessed as retention latency at 3 mg/kg, ip after 60 mins by hot plate test; in short: as §3
Mus musculus [11] = experiment: Analgesic activity in albino mouse assessed as retention latency at 3 mg/kg, ip after 90 mins by hot plate test; in short: as §3
Mus musculus [12] = experiment: Neuropharmacological effect in albino mouse assessed as onset of loss of righting reflex at 3 mg/kg, ip
In short: (§4)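 Male albino mice (20–25 g), five per group, injected ip (drug in DMSO). Loss of righting reflex was inability to right within 30 s, after which mice were laid supine in a 90° trough. Return was righting twice within 1 min. Onset was recorded, and duration was the time from loss to return. Values are mean ± SEM.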

Mus musculus [13] = experiment: Neuropharmacological effect in albino mouse assessed as duration of loss of righting reflex at 3 mg/kg, ip; in short: as §4
Mus musculus [14] = experiment: Neuropharmacological effect in albino mouse assessed as spontaneous locomotor activity at 3 mg/kg, ip after 30 mins
In short: (§5)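 Male albino mice (20–25 g), five per group, got ip drug in DMSO or DMSO vehicle and went back to their home cages. After 30, 45, 60 or 90 min each was placed alone in a Plexiglas box and spontaneous locomotor activity was recorded. Tests were run in the morning. Values are mean ± SEM.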

Mus musculus [15] = experiment: Neuropharmacological effect in albino mouse assessed as spontaneous locomotor activity at 3 mg/kg, ip after 45 mins; in short: as §5
Mus musculus [16] = experiment: Neuropharmacological effect in albino mouse assessed as spontaneous locomotor activity at 3 mg/kg, ip after 60 mins; in short: as §5
Mus musculus [17] = experiment: Neuropharmacological effect in albino mouse assessed as spontaneous locomotor activity at 3 mg/kg, ip after 90 mins; in short: as §5
Mus musculus [18] = experiment: Neuropharmacological effect in albino mouse assessed as endurance time at 3 mg/kg, ip after 30 mins by rotarod test; in short: as §1
Mus musculus [19] = experiment: Decrease in cognitive impairment in albino mouse assessed as retention latency at 3 mg/kg, ip after 30 mins by passive avoidance reflex test
In short: (§6)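 Passive avoidance in male albino mice (20–25 g), five per group, housed singly from the day before training. Drug in DMSO was given ip 30, 45, 60 or 90 min before the training trial. Mice were put in the light side of a two-compartment apparatus and the door to the dark side was opened. The retention test next day used the shock generator off. Latency reported as mean ± SEM.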

Mus musculus [20] = experiment: Decrease in cognitive impairment in albino mouse assessed as retention latency at 3 mg/kg, ip after 45 mins by passive avoidance reflex test; in short: as §6
Mus musculus [21] = experiment: Decrease in cognitive impairment in albino mouse assessed as retention latency at 3 mg/kg, ip after 60 mins by passive avoidance reflex test; in short: as §6
Mus musculus [22] = experiment: Decrease in cognitive impairment in albino mouse assessed as retention latency at 3 mg/kg, ip after 90 mins by passive avoidance reflex test; in short: as §6

Row | Compound | Activity (Mus musculus [1]) | Activity (Mus musculus [2]) | Activity (Mus musculus [3]) | Activity (Mus musculus [4]) | Activity (Mus musculus [5]) | Activity (Mus musculus [6]) | Activity (Mus musculus [7]) | Activity (Mus musculus [8]) | Activity (Mus musculus [9]) | Activity (Mus musculus [10]) | Activity (Mus musculus [11]) | Activity (Mus musculus [14]) | Activity (Mus musculus [15]) | Activity (Mus musculus [16]) | Activity (Mus musculus [17]) | Activity (Mus musculus [18]) | Activity (Mus musculus [19]) | Activity (Mus musculus [20]) | Activity (Mus musculus [21]) | Activity (Mus musculus [22]) | further results
1 | CCCCCCCC/C=C/CCCCCCCC1=NCC(c2ccc(Cl)cc2)CC(=O)O1 (configuration not stated) | 175 s | 155 s | 128 s | 35% | 35% | 33% | 31% | 9.34 s | 15.77 s | 23.61 s | 28.43 s | 11.45 m | 9.33 m | 10.61 m | 9.25 m | 198 s | 146.23 s | 110.36 s | 75.44 s | 68.44 s | Activity (Mus musculus [12]): 38.65 min; Activity (Mus musculus [13]): 93.37 min
2 | O=C1CC(c2ccc(Cl)cc2)CN=C(Cc2ccccc2)O1 (configuration not stated) | 185 s | 0 s | 0 s | 27% | 25% | 25% | 22% | 9.53 s | 15.38 s | 25.63 s | 28.73 s | 0 m | 0 m | 0 m | 0 m | 234 s | 125.64 s | 106.56 s | 70.34 s | 65.34 s | Activity (Mus musculus [12]): 42.12 min; Activity (Mus musculus [13]): 112.36 min
3 | CCCCCCCCCCCCCC1=NCC(c2ccc(Cl)cc2)CC(=O)O1 (configuration not stated) | 174 s | 169 s | 133 s | 40% | 40% | 35% | 35% | 8.33 s | 15.32 s | 18.45 s | 26.13 s | 15.24 m | 13.73 m | 14.76 m | 13.11 m | 219 s | 147.24 s | 109.34 s | 82.36 s | 67.56 s | Activity (Mus musculus [12]): 32.16 min; Activity (Mus musculus [13]): 75.93 min
4 | CC1=NCC(c2ccc(Cl)cc2)CC(=O)O1 (configuration not stated) | 300 s | 300 s | 300 s | 100% | 100% | 100% | 100% | 8.12 s | 8.22 s | 9.22 s | 9.33 s | 45.24 m | 43.46 m | 42.79 m | 40.13 m | 300 s | 163.23 s | 163.23 s | 160.43 s | 164.56 s | –
5 | CCCCCCCC1=NCC(c2ccc(Cl)cc2)CC(=O)O1 (configuration not stated) | 300 s | 300 s | 300 s | 100% | 100% | 100% | 100% | 8.12 s | 8.22 s | 9.23 s | 9.33 s | 45.24 m | 43.46 m | 42.79 m | 40.13 m | 300 s | 163.23 s | 163.23 s | 160.43 s | 164.56 s | –
6 | CCCCCCCCC1=NCC(c2ccc(Cl)cc2)CC(=O)O1 (configuration not stated) | 300 s | 300 s | 300 s | 100% | 100% | 100% | 100% | 8.12 s | 8.22 s | 9.23 s | 9.33 s | 45.24 m | 43.46 m | 42.79 m | 40.13 m | 300 s | 163.33 s | 163.23 s | 160.43 s | 164.56 s | –
7 | CCCCCCCCCCCC1=NCC(c2ccc(Cl)cc2)CC(=O)O1 (configuration not stated) | 188 s | 178 s | 145 s | 45% | 43% | 40% | 40% | 7.82 s | 13.21 s | 18.56 s | 24.43 s | 20.12 m | 16.21 m | 14.11 m | 15.66 m | 232 s | 152.34 s | 114.73 s | 88.14 s | 72.45 s | Activity (Mus musculus [12]): 38.23 min; Activity (Mus musculus [13]): 60.25 min
8 | CCCCCCCCCCC1=NCC(c2ccc(Cl)cc2)CC(=O)O1 (configuration not stated) | 300 s | 300 s | 300 s | 100% | 100% | 100% | 100% | 8.12 s | 8.22 s | 9.23 s | 9.33 s | 45.24 m | 43.46 m | 42.79 m | 40.13 m | 300 s | 163.53 s | 163.23 s | 160.43 s | 164.56 s | –
9 | C=CCCCCCCCCC1=NCC(c2ccc(Cl)cc2)CC(=O)O1 (configuration not stated) | 198 s | 185 s | 155 s | 55% | 50% | 50% | 53% | 8.32 s | 14.34 s | 19.73 s | 21.42 s | 25.36 m | 20.56 m | 19.43 m | 18.56 m | 222 s | 148.82 s | 118.32 s | 95.35 s | 95.45 s | Activity (Mus musculus [12]): 36.63 min; Activity (Mus musculus [13]): 55.33 min
10 | NCC(CC(=O)O)c1ccc(Cl)cc1 (configuration not stated) [BACLOFEN] | 225 s | 234 s | 254 s | 50% | 52% | 53% | 53% | 13.42 s | 15.35 s | 14.36 s | 14.22 s | 30.21 m | 28.48 m | 30.76 m | 35.64 m | 214 s | 125.34 s | 121.46 s | 121.44 s | 128.56 s | Activity (Mus musculus [12]): 20.24 min; Activity (Mus musculus [13]): 35.23 min
